The values that follow come from ChEMBL document CHEMBL1806469, “Design, synthesis, and antiproliferative activity of new 1H-pyrrolo[3,2-c]pyridine derivatives against melanoma cell lines” (Eur J Med Chem, 2011).

One may read the IC50 as the midpoint of a concentration-inhibition curve.

Some results are limits rather than exact numbers.

In one experiment the test system is NIH3T3. The experiment can be described thus: Antiproliferation activity against mouse NIH/3T3 cells after 48 hrs by MTT assay in presence of bovine calf serum. It counts as cell-based. To be noted: NIH3T3, 48 h. (In general: Tetrazolium assays rely on reduction of a dye to a coloured formazan, in cell work by metabolically active cells.)
A further experiment concerns A-375. The experiment can be described thus: Antiproliferation activity against human A375P cells after 48 hrs by MTT assay in presence of fetal bovine serum. To be noted: A-375, 48 h. It counts as functional, cell-based. The method, boiled down: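 A375P cells kept in DMEM with 10% FBS and 1% penicillin/streptomycin at 37 °C, 5% CO2. Plated at 5 × 10³ cells/well, left 24 h, then given 12 concentrations (3-fold serial dilution) for 48 h. Viability read by MTT reduction at 590 nm. IC50 from the dose-response curve; each compound tested in triplicate.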

For a further experiment, the system named is UACC-257. Put plainly: Antiproliferation activity against human UACC257 cells after 48 hrs by SRB assay. Format: functional, cell-based. To be noted: UACC-257, 48 h. The method, boiled down:
(§1)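 Run by the NCI. Cells grown in RPMI 1640 with 5% FBS and 2 mM glutamine, plated at 5000–40,000 cells/well by doubling time, and left 24 h at 37 °C, 5% CO2. Time-zero plates fixed with TCA. Drug (DMSO stock) given at five concentrations for 48 h. Cells fixed with cold TCA (final 10%), stained with 0.4% SRB, and read at 515 nm. IC50 taken as 50% reduction in net protein increase versus control.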
For orientation: The SRB assay estimates cell density from bound dye.

In the next experiment the test system is SK-MEL-2. Put plainly: Antiproliferation activity against human SK-MEL-2 cells after 48 hrs by SRB assay. It counts as functional, cell-based. The conditions noted are these: SK-MEL-2, 48 h. Put shortly:
as §1

The test system of another experiment is MDA-MB-435. Put plainly: Antiproliferation activity against human MDA-MB-435 cells after 48 hrs by SRB assay. Format: functional, cell-based. To be noted: MDA-MB-435, 48 h. The method, boiled down:
as §1

The test system of another experiment is Malme-3M. The experiment can be described thus: Antiproliferation activity against human MALME-3M cells after 48 hrs by SRB assay. It counts as functional, cell-based. Put shortly: as §1
The test system of another experiment is LOX IMVI. The experiment can be described thus: Antiproliferation activity against human LOXIMVI cells after 48 hrs by SRB assay. Format: functional, cell-based. The method, boiled down: as §1
The test system of another experiment is UACC-62. The experiment can be described thus: Antiproliferation activity against human UACC62 cells after 48 hrs by SRB assay. It counts as functional, cell-based. To be noted: UACC-62, 48 h. The method, boiled down: as §1
The test system of the next experiment is SK-MEL-5. The experiment can be described thus: Antiproliferation activity against human SK-MEL-5 cells after 48 hrs by SRB assay. It counts as functional, cell-based. The conditions noted are these: SK-MEL-5, 48 h. Put shortly: as §1
A further experiment has as its system M14. Put plainly: Antiproliferation activity against human M14 cells after 48 hrs by SRB assay. It counts as functional, cell-based. To be noted: M14, 48 h. The method, boiled down: as §1
The next experiment has as its system SK-MEL-28. The experiment can be described thus: Antiproliferation activity against human SK-MEL-28 cells after 48 hrs by SRB assay. The conditions noted are these: SK-MEL-28, 48 h. Format: functional, cell-based. The method, boiled down: as §1

`O=C(Nc1nccc2c1ccn2-c1ccc(NC(=O)c2ccc(-c3cc(C(F)(F)F)ccc3Cl)o2)cc1)c1ccccc1`: the IC50 in the experiment on NIH3T3 stood at 15900 nM; with A-375, 1000 nM.
As for `O=C(Nc1ccc(-n2ccc3c(NC(=O)c4ccccc4)nccc32)cc1)Nc1ccc(Cl)c(C(F)(F)F)c1`, in the experiment on A-375, the IC50 is 2400 nM.
Same read-out and setting: the same measure for `Nc1nccc2c1ccn2-c1ccc(NC(=O)c2ccc(N3CCOCC3)c(C(F)(F)F)c2)cc1`: 6200 nM.
For the compound `CCN1CCN(Cc2ccc(NC(=O)Nc3ccc(-n4ccc5c(NC(=O)c6ccccc6)nccc54)cc3)cc2C(F)(F)F)CC1`, the IC50 with UACC-257 came to 1590 nM; in the experiment with SK-MEL-2, 3620 nM; in the experiment on MDA-MB-435 it was 894 nM; in the experiment on Malme-3M, 1540 nM; with LOX IMVI, 481 nM; with UACC-62, 1270 nM. For the same compound, the IC50 with SK-MEL-5 stood at 764 nM; in the experiment with NIH3T3, 980 nM; with A-375, 95 nM; in the experiment with M14, 1220 nM; with SK-MEL-28, 1290 nM.
Consider `O=C(Nc1ccc(-n2ccc3c(NC(=O)c4ccccc4)nccc32)cc1)c1cccc(C(F)(F)F)c1`, for which the IC50 with NIH3T3 came out at 50 nM; in the experiment with A-375, 100 nM.
Consider `Cc1cc(NC(=O)c2ccc(N3CCOCC3)c(C(F)(F)F)c2)ccc1-n1ccc2c(NC(=O)c3ccccc3)nccc21`, for which, in the experiment with A-375, the IC50 is greater than 10000 nM.
As for `O=C(Nc1ccc(-n2ccc3c(NC(=O)c4ccccc4)nccc32)cc1)Nc1cccc(C(F)(F)F)c1`, the IC50 in the experiment with A-375 was 7000 nM.
For the compound `O=C(Nc1ccc(-n2ccc3c(NC(=O)c4ccccc4)nccc32)cc1)c1ccc(Cl)c(C(F)(F)F)c1`, the IC50 in the experiment with NIH3T3 stood at 5650 nM; in the experiment on A-375, 16.4 nM.
Consider `O=C(Nc1ccc(-n2ccc3c(NC(=O)c4ccccc4)nccc32)cc1)c1ccc(N2CCOCC2)c(C(F)(F)F)c1`, for which the concentration for half-maximal inhibition (IC50) was found to be 1980 nM with UACC-257; 637 nM in the experiment on SK-MEL-2; 119 nM with MDA-MB-435; 11500 nM with Malme-3M; 45.6 nM with LOX IMVI; 485 nM in the experiment on UACC-62. Further, the IC50 with SK-MEL-5 was 138 nM; with NIH3T3 it was 1740 nM; in the experiment on A-375, 7 nM; in the experiment with M14, 763 nM; in the experiment with SK-MEL-28, 292 nM.
Turning to `Cc1cn(-c2cc(C(=O)Nc3ccc(-n4ccc5c(NC(=O)c6ccccc6)nccc54)cc3)cc(C(F)(F)F)c2)cn1`, the IC50 in the experiment on NIH3T3 came to 5570 nM; in the experiment with A-375, 800 nM.
On to `Nc1nccc2c1ccn2-c1ccc(NC(=O)Nc2ccc(Cl)c(C(F)(F)F)c2)cc1`, for which the IC50 in the experiment with A-375 was determined as 8000 nM.
As for `Nc1nccc2c1ccn2-c1ccc(NC(=O)Nc2cccc(C(F)(F)F)c2)cc1`, the half-maximal inhibitory concentration (IC50) in the experiment with A-375 came to 5400 nM.
Still for that read-out and setting: in the case of `Cc1cc(NC(=O)c2ccc(Cl)c(C(F)(F)F)c2)ccc1-n1ccc2c(NC(=O)c3ccccc3)nccc21` it was 2700 nM.
For `O=C(Nc1ccc(-n2ccc3c(NC(=O)c4ccccc4)nccc32)cc1)Nc1ccc(Cl)c(Cl)c1`, the IC50 in the experiment on NIH3T3 worked out at 11500 nM; in the experiment on A-375 it was 200 nM.
For `O=C(Nc1ccc(-n2ccc3c(NC(=O)c4ccccc4)nccc32)cc1)c1cc(N2CCOCC2)cc(C(F)(F)F)c1` the same measures were 270 nM and 300 nM.
Regarding `O=C(Nc1ccc(-n2ccc3c(NC(=O)c4ccccc4)nccc32)cc1)Nc1cccc(Cl)c1Cl`, in the experiment on A-375, the IC50 is greater than 10000 nM.
The same measure, in the same setting: the same measure for `Cc1cc(NC(=O)Nc2cccc(Cl)c2Cl)ccc1-n1ccc2c(NC(=O)c3ccccc3)nccc21`: greater than 10000 nM; for `Cc1cc(NC(=O)c2cccc(C(F)(F)F)c2)ccc1-n1ccc2c(NC(=O)c3ccccc3)nccc21`: greater than 10000 nM.
Turning to `CNC(=O)c1cc(Oc2ccc(NC(=O)Nc3ccc(Cl)c(C(F)(F)F)c3)cc2)ccn1` [SORAFENIB], the IC50 stood at 24800 nM with NIH3T3 and 5600 nM in the experiment on A-375.
As to `Nc1nccc2c1ccn2-c1ccc(NC(=O)c2ccc(Cl)c(C(F)(F)F)c2)cc1`, the IC50 with A-375 was determined as 3800 nM.
The same measure, in the same setting: in the case of `O=C(Nc1ccc(-n2ccc3c(NC(=O)c4ccccc4)nccc32)cc1)Nc1cc(C(F)(F)F)cc(C(F)(F)F)c1` it was 1800 nM.
